Data reported in ChEMBL document CHEMBL1142832, “Potent 4-aminopiperidine based antimalarial agents” (Bioorg Med Chem Lett, 2005).

What was measured:
Mus musculus = organism: Mus musculus; assay: Percent remaining of compound was determined in mouse S9 liver microsomes at 1 hr; conditions: Liver S9 fraction
Plasmodium falciparum [1] = assay: Inhibition against multidrug-resistant Plasmodium falciparum infected erythrocytes; type: functional, organism-based
How it was run: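 Multidrug-resistant P. falciparum Dd2 was grown in human red blood cells and assayed at the late ring stage. Parasite growth was read as [3H]-hypoxanthine incorporation. Each compound was run in duplicate, and the mean IC50 (nM) is reported.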

HFF = assay: Cytotoxicity of compound was determined in human foreskin fibroblast assay; type: functional
How it was run: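 Human foreskin fibroblasts were assayed in quadruplicate, and the average toxicity value is reported in nM.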

Homo sapiens = organism: Homo sapiens; assay: Percent remaining of compound was determined in human S9 liver microsomes at 1 hr; conditions: Liver S9 fraction
Plasmodium falciparum [2] = assay: Inhibitory concentration against chloroquine-sensitive Plasmodium falciparum; type: functional, organism-based

Q: CCN(CCCNC1CCN(CC(c2ccccc2)c2ccccc2)CC1)CCc1ccc(-c2ccccc2)cc1 was tested. Which level, % of control (Mus musculus) did it give?
A: 113%

Q: What about the IC50 (Plasmodium falciparum [1]) of the same compound?
A: 75 nM

Q: What about the Cytotoxicity (HFF) of the same compound?
A: 7600 nM

Q: What about the level, % of control (Homo sapiens) of the same compound?
A: 45%

Q: Which IC50 (Plasmodium falciparum [1]) does the source give for CCN(CC)CCCNC1CCN(CCC2CCCCC2)CC1 here?
A: 920 nM

Q: And the Cytotoxicity (HFF)?
A: 2900 nM

Q: CCNCCCNC1CCN(CC(c2ccccc2)c2ccccc2)CC1 was tested. Which IC50 (Plasmodium falciparum [1]) did it give?
A: 2500 nM

Q: And the Cytotoxicity (HFF)?
A: 2600 nM

Q: Which IC50 (Plasmodium falciparum [1]) does the source give for CN(C)CCCNC1CCN(CC(c2ccccc2)c2ccccc2)CC1 here?
A: 300 nM

Q: And the Cytotoxicity (HFF)?
A: 1300 nM

Q: For CCN(CCCNC1CCN(CC(c2ccccc2)c2ccccc2)CC1)CC1CCCCC1, which IC50 (Plasmodium falciparum [1]) is on record?
A: 200 nM

Q: What about the Cytotoxicity (HFF) of the same compound?
A: 2200 nM

Q: For CCN(CCCNC1CCN(CC(c2ccccc2)c2ccccc2)CC1)CC(c1ccccc1)c1ccccc1, which IC50 (Plasmodium falciparum [1]) is on record?
A: 900 nM

Q: And the Cytotoxicity (HFF)?
A: 9900 nM

Q: With CCN(CC)CCCNC1CCN(CCc2ccc(Cl)cc2)CC1 as the compound, how does the IC50 (Plasmodium falciparum [1]) read?
A: 850 nM

Q: And the Cytotoxicity (HFF)?
A: 2700 nM

Q: For CCN(CC)CCCNC1CCN(CC2CCCCC2)CC1, which IC50 (Plasmodium falciparum [1]) is on record?
A: 4300 nM

Q: And the Cytotoxicity (HFF)?
A: 6000 nM

Q: What does the source list for c1ccc(C(CN2CCC(NCCCN3CCCC3)CC2)c2ccccc2)cc1?
A: IC50 (Plasmodium falciparum [1]): 200 nM; Cytotoxicity (HFF): 2500 nM

Q: CCN(CCCNC1CCN(CC(c2ccccc2)c2ccccc2)CC1)CCC1CCCCC1 was tested. Which IC50 (Plasmodium falciparum [1]) did it give?
A: 250 nM

Q: And the Cytotoxicity (HFF)?
A: 2100 nM

Q: Which IC50 (Plasmodium falciparum [1]) does the source give for CCN(CC)CCCNC1CCN(CCc2ccc(-c3ccccc3)cc2)CC1 here?
A: 400 nM

Q: What about the Cytotoxicity (HFF) of the same compound?
A: 1200 nM

Q: CCN(CCCNC1CCN(CC(c2ccccc2)c2ccccc2)CC1)CCc1ccc(Cl)cc1 was tested. Which IC50 (Plasmodium falciparum [1]) did it give?
A: 200 nM

Q: What about the Cytotoxicity (HFF) of the same compound?
A: 2000 nM

Q: Which IC50 (Plasmodium falciparum [1]) does the source give for c1ccc(C(CN2CCC(NCCCN3CCCCC3)CC2)c2ccccc2)cc1 here?
A: 200 nM

Q: And the Cytotoxicity (HFF)?
A: 1200 nM

Q: With c1ccc(Oc2ccc(CNCCCNC3CCN(CC4CCCCC4)CC3)cc2)cc1 as the compound, how does the IC50 (Plasmodium falciparum [2]) read?
A: 30 nM

Q: CCN(CC)CCCNC1CCN(CC(c2ccccc2)c2ccccc2)CC1 was tested. Which IC50 (Plasmodium falciparum [1]) did it give?
A: 900 nM

Q: What about the Cytotoxicity (HFF) of the same compound?
A: 9900 nM

Q: What about the IC50 (Plasmodium falciparum [2]) of the same compound?
A: 30 nM
